Myeloid diff 2 = induction of myeloid progenitor differentiation, primary screen, cell-based, flow cytometry, MLPCN library; ER-HoxA9 myeloid progenitors, lysozyme-GFP differentiation; calls only at 10 µM; actives 1% (n = 360,000); AID 624256, 2012;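 active means normalized GFP-positive differentiation at or above the plate's own cutoff, the solvent-only control mean plus 3 SD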;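 further: cells exposed to compound for four days before flow analysis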
EBI2 antag = EBI2 receptor antagonists, beta-arrestin recruitment, primary screen, cell-based, luminescence, 7a,25-OHC stimulation, uHTS; inhibition, % at 5 µM; 7a,25-OHC stimulated; actives 0.81% (n = 360,000); G-protein coupled receptor 183 (Homo sapiens), P32249; in the data active means inhibition above about 38%;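 further: enzyme fragment complementation signal reports receptor beta-arrestin coupling in cells; 0% = agonist plus DMSO wells and 100% = wells without agonist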
MC4R antagonist = MC4R antagonists of cAMP signaling, primary screen, cell-based, TR-FRET, antagonist arm of biased-ligand search; actives 0.48% (n = 360,000); AID 540295, 2011; inhibition, % at 6.5 µM; Melanocortin receptor 4 (Homo sapiens), P32245; MC4R-expressing cells, MTII-stimulated cAMP, LANCE TR-FRET;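 active means inhibition above its plate's cutoff, the mean of tested wells on that plate plus 3 SD, cut at about 29% in these data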;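 further: 0% = Melanotan II alone and 100% = Melanotan II plus saturating MCL0020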
Target sequence (P32245 whole entry, looked up): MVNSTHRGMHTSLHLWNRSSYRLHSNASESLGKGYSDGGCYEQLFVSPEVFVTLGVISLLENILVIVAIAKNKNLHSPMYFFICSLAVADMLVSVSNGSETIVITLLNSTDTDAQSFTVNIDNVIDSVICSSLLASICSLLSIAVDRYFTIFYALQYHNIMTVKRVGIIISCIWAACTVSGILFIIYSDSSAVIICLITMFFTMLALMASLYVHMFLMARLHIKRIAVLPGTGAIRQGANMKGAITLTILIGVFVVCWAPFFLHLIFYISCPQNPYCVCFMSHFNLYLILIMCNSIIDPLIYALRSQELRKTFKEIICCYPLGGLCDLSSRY
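Assay system: human MC4R-expressing U2OS cells; reagent: Melanotan II stimulation of cells; dosing: 6.5 µM single dose; timing: compound 30 min, challenge 1 h, detection 1 h; signal: TR-FRET cAMP assay; replicates: one well per compound, no replicates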
MC4R barr agon = MC4R agonists recruiting beta-arrestin, primary screen, cell-based, luminescence, agonist arm of biased-ligand search. U2OS MC4R beta-arrestin complementation; percent of melanotan II response, DMSO zero. activation, % at 8.9 µM. actives 0.98% (n = 360,000);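 active means activation above a per-plate cutoff, the mean activation of sample wells on that plate plus 3 SD, cut at about 8% in these data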
Exocytosis inh = LAMP-1 surface exposure blockers, TALL-104 cells – cell-based, flow cytometry, MLPCN library, primary screen; actives 0.66% (n = 360,000); inhibition, % at 10 µM; TALL-104 LAMP-1 surface exposure; cells stimulated with thapsigargin and PMA; AID 651702, 2012;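 active means inhibition above about 55%, limit read from the data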
Myeloid diff = inducers of myeloid progenitor differentiation, confirmation, cell-based, GFP/Mac1 flow cytometry, cherry pick 01 | shares compounds with Myeloid diff 2 | ER-HoxA9 myeloid progenitors, GFP/Mac1 double-positive flow | calls only | actives 2% (n = 2,300);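 active means share of green or green-and-red cells above 9 and 9% in run 1 or 4 and 3% in run 2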
GFP autofluor = counter-screen for myeloid differentiation promoters: compound fluorescence | shares compounds with Myeloid diff 2 | ER-HoxA9 myeloid progenitors, no estrogen, GFP autofluorescence flow cytometry; vehicle wells 0%, positive control 100% | fluorescence response, % (no concentration beside the values) | actives 7.4% (n = 2,300);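 active means over 5% cells positive for green fluorescent reporter, or over 2% positive for both it and APC stain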;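 further: range taken on the double positive population between DMSO and positive control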
Numbers without * were called inactive; i = inactive; ? = inconclusive; . = no result shown; + = active, no number. In the library only some 3.7% were active in any assay of this set; here they are far more common.

SMILES	Myeloid diff 2	EBI2 antag	MC4R antagonist	MC4R barr agon	Exocytosis inh	Myeloid diff	GFP autofluor
CCOc1ccc(/C=C(\C#N)C(=O)Nc2cccnc2)cc1	i	-4	2	-1	-1	.	.
CCOC(=O)Cc1csc(NC(=O)c2sc3nc4ccc(CC)cc4cc3c2N)n1	i	1	-4	1	14	i	3
CCC(C)n1c(SCC(=O)NC2CCCC2)nc2ccccc2c1=O (stereo not given)	i	5	4	-1	2	.	.
Cc1cc(C)n(-c2nnc3n2N=C(c2c[nH]c4ccccc24)CS3)n1	i	8	-21	-2	3	i	4
Oc1ccc(Br)cc1-c1cc(-c2ccccc2)n[nH]1	i	35	9	3	0	.	.
CC(C)CCNC(=O)COc1ccc(N(C)S(=O)(=O)c2ccc(F)cc2)cc1	i	15	-1	0	8	.	.
O=C(O)CCC(=O)NCc1c(Cl)cccc1Sc1ccc(Cl)cc1	i	1	-2	-1	-4	.	.
COc1ccc(C(=O)O)cc1S(=O)(=O)N1CCN(Cc2ccc3c(c2)OCO3)CC1	i	0	-2	0	-1	i	0
Cc1nc([N+](=O)[O-])c(Br)n1CC(=O)c1ccccc1	i	2	1	0	-3	.	.
CC1(c2nnnn2-c2ccc3c(c2)OCCO3)CCC(=O)N1CCc1ccccc1F (stereo not given)	i	2	.	.	-4	.	.
CCC1(CC)NC(=O)N(CC(=O)OCC(=O)Nc2cc(C)ccc2C)C1=O	+	1	11	1	0	i	0
O=c1c(Br)ccc(Br)cc1Br	?	8	5	-3	46	.	.
CC(C)(C)NC(=O)CCN(/N=C/c1ccc([N+](=O)[O-])o1)C1=NS(=O)(=O)c2ccccc21	+	-3	5	-2	-1	i	1
CC(C)N(C(=O)[C@H]1C[C@H](CC(=O)NCCC2=CCCCC2)C(=O)N2CCc3c([nH]c4cc(-c5ccco5)ccc34)[C@]12C)C(C)C	i	21	25	2	20	i	3
O=S(=O)(c1ccc2c(c1)OCCO2)N1CCC(c2nc3ccc(Cl)cc3[nH]2)CC1	i	21	12	0	17	i	0
C[C@H](O)[C@@H]1CN2CCc3c([nH]c4ccccc34)[C@@H]2C[C@@H]1N(C)C(=S)NCCc1ccccc1	+	-10	.	.	-1	i	2
COc1ccc(-c2cc(C(=O)N3CCCCCC3)c3ccccc3n2)c(OC)c1	+	4	7	-5	-10	i	0
Cc1nc2c(C(=O)NCc3ccco3)cnn2c(C)c1Cc1ccc(F)cc1Cl	i	20	9	-2	0	.	.
Cc1ccc(C(O)c2ncc(-c3cccc4ccccc34)[nH]2)c(C)c1 (stereo not given)	i	7	5	0	-11	.	.
CCOc1cc(C=C2C(=O)c3ccccc3C2=O)ccc1OCC(=O)Nc1ccc(C)cc1	+	-10	-1	0	-1	i	0
NC(=S)N/N=C/c1ccc(-c2ccc(Cl)c(Cl)c2)o1	i	9	-2	-3	27	.	.
CCCCOc1ccc(OC(=O)Nc2cc(Cl)ccc2OC)cc1	i	8	-2	4	-8	+	0
CCOCCn1ccc2c(OCC(=O)Nc3ccc(OC)c(OC)c3)cccc2c1=O	i	-4	-7	-4	-6	.	.
COc1ccc(CCNC(=O)COc2cc(O)c3c(c2)OC(C)(C)CC3=O)cc1OC	i	3	1	-1	4	.	.
O=C(NCc1cccs1)c1ccc(CS(=O)(=O)c2ccc(Cl)cc2)o1	+	-6	2	0	1	i	0
SMILES	Myeloid diff 2	EBI2 antag	MC4R antagonist	MC4R barr agon	Exocytosis inh	Myeloid diff	GFP autofluor
CN(C)C(=O)c1cccc(-c2cnc3c(NC=O)cc(-c4cccc(C(F)(F)F)c4)cn23)c1	i	30	-16	6	4	.	.
CCOP(=O)(OCC)/C(C#N)=C/c1ccc([N+](=O)[O-])cc1	i	-11	14	-2	13	i	0
O=C(COC(=O)Cc1cccc(F)c1)NC(=O)NC1CCCCC1	i	2	5	-3	5	.	.
COc1cc(CNc2ccc3[nH]c(=O)[nH]c3c2)ccc1OCc1c(F)cccc1Cl	i	-15	1	-1	9	.	.
O=C(NC(c1ccc(F)cc1)c1ccc2ccccc2n1)C1CCN(Cc2ccc(Oc3ccccc3)cc2)CC1 (stereo not given)	i	19	5	0	54	.	.
CC(Sc1nc2ccccc2c(=O)n1C)C(=O)Nc1ccc2c(c1)OCCO2 (stereo not given)	i	-11	3	-1	-1	i	1
CCOC(=O)c1c(NC(=O)c2nn(CC)cc2Br)c(C#N)cn1-c1ccccc1	+	3	21	-1	-2	+	0
CCOC(=O)N1CCC(NC(=O)c2ccc3c(c2)ncn3C2CCCC2)CC1	i	-4	-6	-1	0	.	.
COc1ccc(CN2CCC[C@]3(N[C@H](c4ccc(C)cc4)[C@@H]4C(=O)N(Cc5ccccc5)C(=O)[C@@H]43)C2=O)cc1	i	-3	13	0	-3	i	0
CCc1nc(SCC(=O)c2c[nH]c3ccccc23)n[nH]1	i	3	5	-3	-4	i	1
COc1cc2c(C#N)c(N3CCCC3)nc(N)c2c(N)n1	i	-3	-12	1	-7	.	.
COC1=CC(=O)c2ccccc2C1=O	i	-4	-2	-2	13	.	.
COc1ccc(-c2noc(CCC(=O)N3CCN(c4cccc(C(F)(F)F)c4)CC3)n2)cc1	+	-1	8	3	4	i	0
CCN(CC)CCN(C(=O)/C=C/c1cccs1)c1nc2ccc(F)cc2s1	i	6	3	-2	39	.	.
CCOc1ccc(C(=O)Nc2cccc(NC(=O)c3cccs3)c2)cc1[N+](=O)[O-]	i	-3	20	-3	5	.	.
CC1Cc2nc(SCC(=O)N3CCCc4ccccc43)n(C)c(=O)c2S1 (stereo not given)	i	2	9	2	-1	i	1
